The record followed here is ChEMBL document CHEMBL1124479, “N-[(arylmethoxy)phenyl] and N-[(arylmethoxy)naphthyl] sulfonamides: potent orally active leukotriene D4 antagonists of novel structure” (J Med Chem, 1989).

Experiment [1] concerns Cavia porcellus. The experiment can be described thus: Inhibition of Leukotriene D4 induced bronchoconstriction in guinea pig by 50 mg/kg i.d. To be noted: at 50 mg/kg.
The subject of experiment [2] is Cavia porcellus. The experiment can be described thus: Inhibition of ovalbumin-induced bronchoconstriction when compound was administered perorally at a dose of 50 mg/kg in guinea pig. The experiment is classed as functional. To be noted: route oral. The method, boiled down: (§1)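 Single-dose screen in guinea pigs, with n animals per group. Significance versus control used a two-tailed Student's t test (p < 0.05), or one-way ANOVA with contrasts based on each treatment's difference from its own control mean.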

The test system of experiment [3] is Cavia porcellus. In words: Inhibition of ovalbumin-induced bronchoconstriction when compound was administered intraduodenally at a dose of 50 mg/kg in guinea pig. To be noted: route intraduodenal. The class given is functional. The method, boiled down:
as §1

The subject of experiment [4] is Cavia porcellus. The experiment can be described thus: Percentage inhibition of Leukotriene D4 when Compound was administered perorally at a dose of 50 mg/kg in guinea pig,. The experiment is classed as functional. To be noted: route oral. The method, boiled down:
as §1

Experiment [5] relates to Cavia porcellus. The experiment can be described thus: Inhibition of Leukotriene D4 induced bronchoconstriction when compound was administered intraduodenally at a dose of 25 mg/kg in guinea pig.
Experiment [6] relates to Cavia porcellus. In words: Inhibition of Leukotriene D4 induced bronchoconstriction when compound was administered perorally at a dose of 50 mg/kg in guinea pig. To be noted: route oral. The class given is functional. The procedure, abridged:
as §1

Experiment [7] has as its system Cavia porcellus. In words: Inhibition of ovalbumin-induced bronchoconstriction when compound was administered perorally at a dose of 25 mg/kg in guinea pig. The experiment is classed as functional. To be noted: route oral. The procedure, abridged: as §1
Experiment [8] deals with Cavia porcellus. In words: Inhibition of Leukotriene D4 induced bronchoconstriction when compound was administered perorally at a dose of 25 mg/kg in guinea pig. The class given is functional. To be noted: route oral. The method, boiled down: as §1

Take `CCS(=O)(=O)Nc1cccc2ccc(OCc3ccc4ccccc4n3)cc12`: the inhibition in experiment [1] was -6%.
As for `CCCCS(=O)(=O)Nc1ccc2ccc(OCc3ccc4ccccc4n3)cc2c1`, the inhibition in experiment [1] amounted to 51%.
Consider `CCS(=O)(=O)Nc1cccc(OCc2nc3ccccc3s2)c1`, for which the inhibition in vivo at 50 mg/kg in experiment [2] was 32%; in experiment [3] it was 35%; in experiment [4] it was 13%. Besides, the inhibition in experiment [1] is 41%.
Consider `O=S(=O)(Nc1cccc(OCc2csc3ccccc23)c1)C(F)(F)F`, for which the inhibition in experiment [5] turned out to be 13%.
The same measure, in the same setting: with `O=C(O)c1ccc(S(=O)(=O)Nc2cccc(OCc3ccc4ccccc4n3)c2)cc1` the figure was 0%.
With `CCCS(=O)(=O)Nc1cccc(OCc2nc3ccccc3s2)c1`, the inhibition in experiment [1] worked out at 48%. For the same molecule, the inhibition in vivo at 50 mg/kg in experiment [3] came to 18%.
Take `O=S(=O)(Nc1ccccc1OCc1ccc2ccccc2n1)C(F)(F)F`: in experiment [5], the inhibition came out at 24%.
For `CCCS(=O)(=O)N(c1cccc(OCc2nc3ccccc3s2)c1)S(=O)(=O)CCC`, the inhibition in experiment [1] was 38%.
The same measure, in the same setting: with `CCS(=O)(=O)Nc1ccc2ccc(OCc3ccc4ccccc4c3)cc2c1` the figure was 28%.
For the molecule `O=C(O)CS(=O)(=O)Nc1cccc(OCc2ccc3ccccc3n2)c1`, the inhibition in experiment [5] came out at 58%.
As for `CCCS(=O)(=O)Nc1cccc(OCc2nc3ccccc3n2C)c1`, the inhibition in vivo at 50 mg/kg in experiment [2] is 17%; in experiment [6], 36%; in experiment [3], 31%. Besides, the inhibition in experiment [1] amounted to 37%.
Turning to `CCCS(=O)(=O)N(c1cccc(OCc2ccc3ccccc3n2)c1)S(=O)(=O)CCC`, the inhibition in experiment [1] came out at 4%.
As to `O=S(=O)(Nc1cccc(SCc2ccc3ccccc3n2)c1)C(F)(F)F`, the values for the inhibition in vivo at 25 mg/kg in experiment [7] and in experiment [8] were 59% and 97%, respectively. In experiment [5], the inhibition amounted to 85%.
Regarding `O=S(=O)(Nc1cccc(OCc2ccc3ccccc3n2)c1)c1ccc(C(F)(F)F)cc1`, in experiment [5], the inhibition is 46%.
Turning to `CCS(=O)(=O)Nc1cccc(OCc2ccc3ccccc3n2)c1`, the inhibition in experiment [1] was determined as 83%. In experiment [3], this molecule gave an inhibition in vivo at 50 mg/kg of 0%.
For the molecule `CCS(=O)(=O)Nc1ccc2ccc(OCc3nc4ccccc4s3)cc2c1`, in experiment [1], the inhibition was found to be 27%.
Take `CN(C)S(=O)(=O)Nc1cccc(OCc2ccc3ccccc3n2)c1`: in experiment [5], the inhibition turned out to be 11%.
`CCS(=O)(=O)Nc1cccc(OCc2cc3ccccc3s2)c1` came in with an inhibition in vivo at 50 mg/kg in experiment [3] of 4%. Moreover, in experiment [5], the inhibition was 13%.
As for `O=S(=O)(Nc1cccc(Oc2ccccn2)c1)C(F)(F)F`, the inhibition in experiment [5] worked out at 11%.
On to `CCCCS(=O)(=O)Nc1cccc(OCc2nc3ccccc3n2C)c1`, for which the inhibition in experiment [1] was 2%. Also, the inhibition in vivo at 50 mg/kg in experiment [3] was 8%.
Molecule `O=C1CS(=O)(=O)Nc2cc(OCc3ccc4ccccc4n3)ccc21` yielded an inhibition in vivo at 50 mg/kg in experiment [6] of 3%. In addition, the inhibition in experiment [5] stood at 78%.
Take `CCCCS(=O)(=O)Nc1cccc(OCc2nc3ccccc3s2)c1`: in experiment [1], the inhibition is 56%. Moreover, in experiment [3], the inhibition in vivo at 50 mg/kg stood at 16%.
As to `CCS(=O)(=O)N(C)c1ccc2ccc(OCc3ccc4ccccc4n3)cc2c1`, the inhibition in experiment [1] is 37%.
Take `CCS(=O)(=O)Nc1ccc2ccc(OCc3ccc4ccccc4n3)cc2c1`: the inhibition in vivo at 50 mg/kg in experiment [2] came to 24%; in experiment [6], 34%; in experiment [3] it was 20%. Moreover, the inhibition in experiment [1] turned out to be 91%.
On to `O=S(=O)(NCCc1cccc(OCc2ccc3ccccc3n2)c1)C(F)(F)F`, for which the inhibition in experiment [5] stood at 14%.
Consider `CCS(=O)(=O)Nc1cccc(OCc2nc3ccccc3n2C)c1`, for which the inhibition in experiment [1] stood at 75%. This molecule had an inhibition in vivo at 50 mg/kg in experiment [3] of 16%.
On to `O=S(=O)(Nc1cccc(Oc2cccc3cccnc23)c1)C(F)(F)F`, for which the inhibition in experiment [5] worked out at 50%.
For `O=S(=O)(CC(F)(F)F)Nc1cccc(OCc2ccc3ccccc3n2)c1`, the inhibition in experiment [5] worked out at 100%.
`Cc1ccc(S(=O)(=O)Nc2cccc(SCc3ccc4ccccc4n3)c2)cc1`: the inhibition in experiment [5] is 10%.
In the case of `CS(=O)(=O)Nc1cccc(OCc2nc3ccccc3s2)c1`, the inhibition in experiment [1] is 60%. In addition, the inhibition in vivo at 50 mg/kg in experiment [3] worked out at 44%.
For `O=S(=O)(Nc1ccccc1SCc1ccc2ccccc2n1)C(F)(F)F`, the inhibition in experiment [5] is -5%.
For the molecule `CCS(=O)(=O)Nc1cccc(OCc2ccc3ccccc3c2)c1`, the inhibition in experiment [1] is 42%.
On the same count and under the same terms, with `CCCCS(=O)(=O)Nc1cccc(OCc2ccc3ccccc3n2)c1` the figure was 30%.
Turning to `O=S(=O)(Nc1ccc(OCc2ccc3ccccc3n2)cc1)C(F)(F)F`, the inhibition in experiment [5] was 28%.
On to `CS(=O)(=O)Nc1ccc([N+](=O)[O-])cc1OCc1ccc2ccccc2n1`, for which the inhibition in experiment [5] came to 28%.
As to `CS(=O)(=O)Nc1ccc2ccc(OCc3ccc4ccccc4n3)cc2c1`, the inhibition in experiment [1] came to 68%.
Take `COC(=O)CS(=O)(=O)Nc1cccc(OCc2ccc3ccccc3n2)c1`: the inhibition in experiment [5] came out at 69%.
As to `O=S(=O)(Nc1cccc(OCc2nc3ccccc3s2)c1)C(F)(F)F`, in experiment [5], the inhibition was 94%.

Broadly, the inhibition is the drop in the measured response relative to a control, in per cent. Usually inhibition in vivo stands for how much of the control response was suppressed. Low values mean a weak effect, high ones a strong effect.
